This passage reports EC50 results from BindingDB's records for doi:10.1021/acs.jmedchem.5b00162 (University of Montreal, 2015).

The structures appear in SMILES notation.

For assay [1], the target named is T1, Urotensin-2 receptor (Rattus norvegicus, UniProt P49684).
T1 sequence (P49684 whole entry): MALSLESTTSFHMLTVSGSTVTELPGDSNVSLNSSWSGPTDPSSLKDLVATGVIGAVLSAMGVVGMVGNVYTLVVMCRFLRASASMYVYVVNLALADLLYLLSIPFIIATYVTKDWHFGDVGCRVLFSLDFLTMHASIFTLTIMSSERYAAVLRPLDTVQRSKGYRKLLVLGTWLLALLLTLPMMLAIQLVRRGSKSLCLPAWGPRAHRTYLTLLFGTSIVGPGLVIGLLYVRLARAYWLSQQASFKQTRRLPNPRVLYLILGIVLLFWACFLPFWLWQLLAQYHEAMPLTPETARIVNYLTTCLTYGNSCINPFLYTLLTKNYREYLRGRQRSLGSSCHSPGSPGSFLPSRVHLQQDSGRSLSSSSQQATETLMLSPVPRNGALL
The experiment in a line: Modulation of urotensin-2 receptor in Sprague-Dawley rat thoracic aortic ring assessed as urotensin-2 related peptide pEC50 for induction of aortic ring contraction at 10 uM preincubated for 15 mins followed by urotensin-2 related peptide addition (Rvb = 7.89 +/- 0.08 no unit).

In assay [2] the target is T1, Urotensin-2 receptor. The experiment in a line: Modulation of urotensin-2 receptor in Sprague-Dawley rat thoracic aortic ring assessed as human urotensin-2 EC50 for induction of aortic ring contraction at 10 uM preincubated for 15 mins followed by human urotensin-2 addition (Rvb = 1.9 nM). An outline of the steps: (§1)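 Thoracic aortic rings from adult male Sprague-Dawley rats (250–300 g, killed by CO2). Rings were exposed to test compound for 15 min, then cumulative hUII concentration-response curves were run (10-10–3.10-6 M). Contraction is expressed as % of the 40 mM KCl response, with KCl given at the start and end. EC50/pEC50/Emax come from a variable-slope sigmoidal fit. At least triplicate.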

Assay [3] addresses T1, Urotensin-2 receptor. As to the kind of experiment: Modulation of urotensin-2 receptor in Sprague-Dawley rat thoracic aortic ring assessed as urotensin-2 related peptide EC50 for induction of aortic ring contraction at 10 uM preincubated for 15 mins followed by urotensin-2 related peptide addition (Rvb = 13 nM).
In assay [4] the target is T1, Urotensin-2 receptor. As to the kind of experiment: Modulation of urotensin-2 receptor in Sprague-Dawley rat thoracic aortic ring assessed as human urotensin-2 pEC50 for induction of aortic ring contraction at 10 uM preincubated for 15 mins followed by human urotensin-2 addition (Rvb = 8.71 +/- 0.08 no unit). An outline of the steps:
as §1

A short description of assay [5]: Modulation of urotensin-2 receptor in Sprague-Dawley rat thoracic aortic ring assessed as human urotensin-2 EC50 for induction of aortic ring contraction at 15 uM preincubated for 15 mins followed by human urotensin-2 addition (Rvb = 1.9 nM).
The nature of assay [6]: Modulation of urotensin-2 receptor in Sprague-Dawley rat thoracic aortic ring assessed as human urotensin-2 pEC50 for induction of aortic ring contraction at 15 uM preincubated for 15 mins followed by human urotensin-2 addition (Rvb = 8.71 +/- 0.08 no unit).
Assay [7] is described as follows: Modulation of urotensin-2 receptor in Sprague-Dawley rat thoracic aortic ring assessed as urotensin-2 related peptide EC50 for induction of aortic ring contraction at 15 uM preincubated for 15 mins followed by urotensin-2 related peptide addition (Rvb = 13 nM).
A short description of assay [8]: Modulation of urotensin-2 receptor in Sprague-Dawley rat thoracic aortic ring assessed as urotensin-2 related peptide pEC50 for induction of aortic ring contraction at 15 uM preincubated for 15 mins followed by urotensin-2 related peptide addition (Rvb = 7.89 +/- 0.08 no unit).
Assay [9] in a line: Modulation of urotensin-2 receptor in Sprague-Dawley rat thoracic aortic ring assessed as human urotensin-2 EC50 for induction of aortic ring contraction at 8 uM preincubated for 15 mins followed by human urotensin-2 addition (Rvb = 1.9 nM).
Assay [10] can be described thus: Modulation of urotensin-2 receptor in Sprague-Dawley rat thoracic aortic ring assessed as human urotensin-2 pEC50 for induction of aortic ring contraction at 8 uM preincubated for 15 mins followed by human urotensin-2 addition (Rvb = 8.71 +/- 0.08 no unit).
Assay [11] is described as follows: Modulation of urotensin-2 receptor in Sprague-Dawley rat thoracic aortic ring assessed as urotensin-2 related peptide EC50 for induction of aortic ring contraction at 8 uM preincubated for 15 mins followed by urotensin-2 related peptide addition (Rvb = 13 nM).
A short description of assay [12]: Modulation of urotensin-2 receptor in Sprague-Dawley rat thoracic aortic ring assessed as urotensin-2 related peptide pEC50 for induction of aortic ring contraction at 8 uM preincubated for 15 mins followed by urotensin-2 related peptide addition (Rvb = 7.89 +/- 0.08 no unit).
The target in assay [13] is T1, Urotensin-2 receptor. The experiment in a line: Modulation of urotensin-2 receptor in Sprague-Dawley rat thoracic aortic ring assessed as urotensin-2 related peptide pEC50 for induction of aortic ring contraction at 11 uM preincubated for 15 mins followed by urotensin-2 related peptide addition (Rvb = 7.89 +/- 0.08 no unit).
The target of assay [14] is T1, Urotensin-2 receptor. As to the kind of experiment: Modulation of urotensin-2 receptor in Sprague-Dawley rat thoracic aortic ring assessed as human urotensin-2 EC50 for induction of aortic ring contraction at 11 uM preincubated for 15 mins followed by human urotensin-2 addition (Rvb = 1.9 nM).
In assay [15] the target is T1, Urotensin-2 receptor. The experiment in a line: Modulation of urotensin-2 receptor in Sprague-Dawley rat thoracic aortic ring assessed as human urotensin-2 pEC50 for induction of aortic ring contraction at 11 uM preincubated for 15 mins followed by human urotensin-2 addition (Rvb = 8.71 +/- 0.08 no unit).
For assay [16], the target named is T1, Urotensin-2 receptor. As to the kind of experiment: Modulation of urotensin-2 receptor in Sprague-Dawley rat thoracic aortic ring assessed as urotensin-2 related peptide EC50 for induction of aortic ring contraction at 11 uM preincubated for 15 mins followed by urotensin-2 related peptide addition (Rvb = 13 nM).
In assay [17] the target is T1, Urotensin-2 receptor. The experiment in a line: Modulation of urotensin-2 receptor in Sprague-Dawley rat thoracic aortic ring assessed as urotensin-2 related peptide pEC50 for induction of aortic ring contraction at 14 uM preincubated for 15 mins followed by urotensin-2 related peptide addition (Rvb = 7.89 +/- 0.08 no unit).
Assay [18] has as its target T1, Urotensin-2 receptor. The experiment in a line: Modulation of urotensin-2 receptor in Sprague-Dawley rat thoracic aortic ring assessed as human urotensin-2 EC50 for induction of aortic ring contraction at 14 uM preincubated for 15 mins followed by human urotensin-2 addition (Rvb = 1.9 nM).
For assay [19], the target named is T1, Urotensin-2 receptor. As to the kind of experiment: Modulation of urotensin-2 receptor in Sprague-Dawley rat thoracic aortic ring assessed as human urotensin-2 pEC50 for induction of aortic ring contraction at 14 uM preincubated for 15 mins followed by human urotensin-2 addition (Rvb = 8.71 +/- 0.08 no unit).
Assay [20] deals with T1, Urotensin-2 receptor. The experiment in a line: Modulation of urotensin-2 receptor in Sprague-Dawley rat thoracic aortic ring assessed as urotensin-2 related peptide EC50 for induction of aortic ring contraction at 14 uM preincubated for 15 mins followed by urotensin-2 related peptide addition (Rvb = 13 nM).
Assay [21] has as its target T1, Urotensin-2 receptor. The experiment in a line: Modulation of urotensin-2 receptor in Sprague-Dawley rat thoracic aortic ring assessed as human urotensin-2 EC50 for induction of aortic ring contraction at 4 uM preincubated for 15 mins followed by human urotensin-2 addition (Rvb = 1.9 nM).
The target in assay [22] is T1, Urotensin-2 receptor. The experiment in a line: Modulation of urotensin-2 receptor in Sprague-Dawley rat thoracic aortic ring assessed as human urotensin-2 EC50 for induction of aortic ring contraction at 1 uM preincubated for 15 mins followed by human urotensin-2 addition (Rvb = 1.9 nM).
The target of assay [23] is T1, Urotensin-2 receptor. The experiment in a line: Modulation of urotensin-2 receptor in Sprague-Dawley rat thoracic aortic ring assessed as human urotensin-2 pEC50 for induction of aortic ring contraction at 4 uM preincubated for 15 mins followed by human urotensin-2 addition (Rvb = 8.71 +/- 0.08 no unit).
Assay [24] has as its target T1, Urotensin-2 receptor. As to the kind of experiment: Modulation of urotensin-2 receptor in Sprague-Dawley rat thoracic aortic ring assessed as human urotensin-2 pEC50 for induction of aortic ring contraction at 1 uM preincubated for 15 mins followed by human urotensin-2 addition (Rvb = 8.71 +/- 0.08 no unit).

As to `NCCC[C@@H]1N[C@H](c2cccc3ccccc23)c2[nH]c(C(=O)O)cc2N(CCc2ccc(O)cc2)C1=O`, the EC50 on Urotensin-2 receptor [1] is 4.6 nM; on Urotensin-2 receptor [2], 5.7 nM; at Urotensin-2 receptor [3] it was 4.5 nM; at Urotensin-2 receptor [4] it was 5.6 nM.

Regarding `NCCCC[C@@H]1N[C@@H](c2ccc3ccccc3c2)c2[nH]c(C(=O)O)cc2N(CCc2ccc(O)cc2)C1=O`, the EC50 at Urotensin-2 receptor [1] worked out at 8.7 nM; at Urotensin-2 receptor [2] it was 1.5 nM; on Urotensin-2 receptor [3], 8.7 nM; at Urotensin-2 receptor [4], 1.5 nM.

For `NCCCC[C@@H]1N[C@H](c2ccc3ccccc3c2)c2[nH]c(C(=O)O)cc2N(CCc2ccc(O)cc2)C1=O`, the EC50 on Urotensin-2 receptor [1] worked out at 8.3 nM; at Urotensin-2 receptor [2] it was 5 nM; on Urotensin-2 receptor [3], 8.2 nM; on Urotensin-2 receptor [4], 4.9 nM.

Consider `NCCCC[C@@H]1N=C(c2ccc(-c3ccccc3)cc2)c2[nH]c(C(=O)O)cc2N(CCc2ccc(O)cc2)C1=O`, for which the EC50 turned out to be 6.6 nM in assay [5], 6.5 nM in assay [6], 12 nM in assay [7] and 12 nM in [8].

For `NCCCC[C@@H]1N=C(c2cccc3ccccc23)c2[nH]c(C(=O)O)cc2N(CCc2ccc(O)cc2)C1=O`, the EC50 in assay [9] was 7.8 nM; in assay [10], 7.8 nM; in assay [11], 5.3 nM; in [12], 5.4 nM.

With `NCCC[C@@H]1N[C@H](c2ccc(-c3ccccc3)cc2)c2[nH]c(C(=O)O)cc2N(CCc2ccc(O)cc2)C1=O`, the EC50 amounted to 8.1 nM at Urotensin-2 receptor [13], 4.3 nM on Urotensin-2 receptor [14], 4.3 nM on Urotensin-2 receptor [15] and 8.1 nM on Urotensin-2 receptor [16].

`NCCCC[C@@H]1N[C@@H](c2ccc(-c3ccccc3)cc2)c2[nH]c(C(=O)O)cc2N(CCc2ccc(O)cc2)C1=O`: the EC50 on Urotensin-2 receptor [17] was found to be 10 nM; at Urotensin-2 receptor [18], 8.8 nM; on Urotensin-2 receptor [19] it was 8.7 nM; at Urotensin-2 receptor [20], 10 nM.

For the molecule `NCCCC[C@@H]1N[C@H](c2ccc(-c3ccccc3)cc2)c2[nH]c(C(=O)O)cc2N(CCc2ccc(O)cc2)C1=O`, the EC50 at Urotensin-2 receptor [17] is 19 nM; on Urotensin-2 receptor [21] it was 3.5 nM; at Urotensin-2 receptor [22], 4.5 nM; on Urotensin-2 receptor [23] it was 3.5 nM; on Urotensin-2 receptor [24], 4.5 nM; at Urotensin-2 receptor [20], 19 nM.

Consider `NCCC[C@@H]1N[C@@H](c2cccc3ccccc23)c2[nH]c(C(=O)O)cc2N(CCc2ccc(O)cc2)C1=O`, for which the EC50 on Urotensin-2 receptor [1] worked out at 3.6 nM; at Urotensin-2 receptor [2], 4.8 nM; at Urotensin-2 receptor [3], 3.7 nM; on Urotensin-2 receptor [4], 4.8 nM.

Consider `NCCCC[C@@H]1N=C(c2ccc3ccccc3c2)c2[nH]c(C(=O)O)cc2N(CCc2ccc(O)cc2)C1=O`, for which the EC50 stood at 21 nM at Urotensin-2 receptor [1], 4 nM at Urotensin-2 receptor [2], 21 nM on Urotensin-2 receptor [3] and 4.7 nM at Urotensin-2 receptor [4].

For `NCCC[C@@H]1N=C(c2ccc3ccccc3c2)c2[nH]c(C(=O)O)cc2N(CCc2ccc(O)cc2)C1=O`, the EC50 is 6.8 nM on Urotensin-2 receptor [1], 9.5 nM on Urotensin-2 receptor [2], 6.8 nM on Urotensin-2 receptor [3] and 9.3 nM at Urotensin-2 receptor [4].

For `NCCC[C@@H]1N=C(c2cccc3ccccc23)c2[nH]c(C(=O)O)cc2N(CCc2ccc(O)cc2)C1=O`, the EC50 on Urotensin-2 receptor [1] was 12 nM; at Urotensin-2 receptor [2] it was 2.7 nM; on Urotensin-2 receptor [3], 12 nM; at Urotensin-2 receptor [4], 2.6 nM.

Regarding `NCCC[C@@H]1N=C(c2ccc(-c3ccccc3)cc2)c2[nH]c(C(=O)O)cc2N(CCc2ccc(O)cc2)C1=O`, the EC50 at Urotensin-2 receptor [1] came to 23 nM; on Urotensin-2 receptor [2], 12 nM; on Urotensin-2 receptor [3] it was 23 nM; on Urotensin-2 receptor [4] it was 12 nM.
